In brackets after ≈: the same amount, converted by molar mass.

What is called IC50 is the concentration that gives 50% inhibition. Read a high IC50 as lower potency.

Holding throughout (assay type): functional, organism-based
In assay [1] the test system is Trypanosoma brucei rhodesiense. The experiment in a line: Antitrypanosomal activity against Trypanosoma brucei rhodesiense KETRI 243 As 10-3 isolate after 48 hrs. The gist of the method: (§1)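 Bloodstream-form trypanosomes were cultured in modified IMDM with 20% horse serum at 37 °C, in 24-well plates inoculated with 10^5 trypanosomes per well. Half the well volume was changed daily. Compounds were dissolved in DMSO, with a final DMSO concentration of at most 0.3%, and tested in duplicate at final concentrations of 0.1–100 µg/mL. Parasites were Coulter-counted at 48 h, and IC50 values were taken from semi-log plots. Each assay was run at least twice.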

Assay [2] has as its system Trypanosoma brucei rhodesiense. Nature of the assay: Antitrypanosomal activity against Trypanosoma brucei rhodesiense KETRI 243 isolate after 48 hrs. The gist of the method:
as §1

Assay [3] concerns Trypanosoma brucei brucei. Nature of the assay: Antitrypanosomal activity against Trypanosoma brucei brucei Lab110 EATRO after 48 hrs. Summed up:
as §1

With `O=C(/C=C(O)/C=C/c1ccc(O)cc1)CCc1ccc(O)cc1`, the 50% inhibitory concentration (IC50) in assay [1] stood at 1.3 µg/mL (≈ 4.19 µM); in assay [2], 2.8 µg/mL (≈ 9.02 µM); in assay [3] it was 2.6 µg/mL (≈ 8.38 µM).
In the same order, the values of `Nc1nc(N)nc(Nc2ccc([As]3SCC(CO)S3)cc2)n1` (stereo unspecified) [MELARSOPROL] are 0.005 µg/mL, 0.0005 µg/mL and 0.002 µg/mL.
For `COc1cc(/C=C/C(O)=C/C(=O)CCc2ccc(O)c(OC)c2)ccc1O` [LETESTUIANIN B] the same measures were above 100 µg/mL, above 100 µg/mL and 67 µg/mL (≈ 181 µM).
For `N=C(N)c1ccc(OCCCCCOc2ccc(C(=N)N)cc2)cc1` [PENTAMIDINE] the same measures were 0.004 µg/mL (≈ 0.0117 µM), 0.0005 µg/mL (≈ 0.00147 µM) and 0.0006 µg/mL (≈ 0.00176 µM).
Compound `COc1cc(CCC(=O)/C=C(O)/C=C/c2ccc(O)cc2)ccc1O` [LETESTUIANIN A] came in with an IC50 in assay [3] above 100 µg/mL.
Take `O=C(CCc1ccc(O)cc1)CC(=O)CCc1ccc(O)cc1` [LETESTUIANIN C]: the IC50 is 2.6 µg/mL (≈ 8.32 µM) in assay [1], 2.3 µg/mL (≈ 7.36 µM) in assay [2] and 1.4 µg/mL (≈ 4.48 µM) in assay [3].

The record behind these values is ChEMBL document CHEMBL1150674, “Trypanocidal diarylheptanoids from Aframomum letestuianum” (J Nat Prod, 2003).
